# pEC50: −log10 of the molar value.
# Test system: Hepatitis C virus
# Assay: Antiviral activity against HCV1a infected in clone A and ET-lunet cells assessed as inhibition of viral replication after 4 days by RT-PCR analysis
# Type: functional, organism-based, Hepacivirus hominis
# Details: subtype 1a, 96 h
# How it was run: (§1)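 Run in HCV genotype 1a and 1b replicon cells; each reported value is the mean of n = 2 independent determinations.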
row,SMILES,pEC50
1,O=C(NCc1cccs1)c1cc2nc(-c3ccco3)cc(C(F)(F)Cl)n2n1 [ANGUIZOLE],6.25

# Test system: not listed separately
# Assay: Half life in human liver microsomes
# Type: ADME
# Details: not given
row,SMILES,half-life
1,C/C=C/[C@H]1CN(C(=O)c2cc(-c3ccc(F)cc3)on2)[C@@H](CC(C)C)C(=O)N1,17 min
2,CC(C)C[C@H]1C(=O)N[C@@H](c2ccccc2)CN1C(=O)c1cc(-c2ccc(F)cc2)on1,54 min
3,CC(C)C[C@H]1C(=O)N[C@@H](C2CCCC2)CN1C(=O)c1cc(-c2ccc(F)cc2)on1,29 min

# Test system: Hepatitis C virus
# Assay: Antiviral activity against HCV1b infected in clone A and ET-lunet cells assessed as inhibition of viral replication after 4 days by RT-PCR analysis
# Type: functional, organism-based, Hepacivirus hominis
# Details: genotype 1b, 96 h
# How it was run: as §1
SMILES,EC90,pEC50
CSCC[C@H]1CN(C(=O)c2cc(-c3ccc(F)cc3)on2)[C@@H](CC(C)C)C(=O)N1,390 nM,
CC(C)C[C@H]1C(=O)N[C@@H](CO)CN1C(=O)c1cc(-c2ccc(F)cc2)on1,> 10000 nM,
Cc1ccsc1[C@H]1CN(C(=O)c2cc(-c3ccc(F)cc3)on2)[C@@H](CC(C)C)C(=O)N1,680 nM,
CC(C)C[C@H]1CN(C(=O)c2cc(-c3ccccc3)[nH]n2)[C@@H](CC(C)C)C(=O)N1,> 10000 nM,
CC(C)C[C@H]1CN(C(=O)/C=C/c2ccc(N(C)C)cc2)[C@@H](CC(C)C)C(=O)N1,> 10000 nM,
O=C(NCc1cccs1)c1cc2nc(-c3ccco3)cc(C(F)(F)Cl)n2n1 [ANGUIZOLE],,6.51
CC(C)C[C@H]1CN(C(=O)/C=C/c2ccc(F)cc2)[C@@H](CC(C)C)C(=O)N1,1500 nM,
CC(C)C[C@H]1C(=O)N[C@@H](C(C)C)CN1C(=O)c1cc(-c2ccc(F)cc2)on1,170 nM,
CC(C)C[C@H]1C(=O)N[C@@H](c2ccsc2)CN1C(=O)c1cc(-c2ccc(F)cc2)on1,26 nM,
CC(C)C[C@H]1CN(C(=O)c2c[nH]c(-c3ccccc3)n2)[C@@H](CC(C)C)C(=O)N1,> 10000 nM,
CC(C)C[C@H]1C(=O)N[C@@H](C2CCOCC2)CN1C(=O)c1cc(-c2ccc(F)cc2)on1,470 nM,
CC(C)C[C@H]1CN(C(=O)/C=C/c2ccc(S(C)(=O)=O)cc2)[C@@H](CC(C)C)C(=O)N1,> 10000 nM,
CC(C)C[C@H]1C(=O)N[C@@H](C(C)(C)C)CN1C(=O)c1cc(-c2ccc(F)cc2)on1,1800 nM,
CC(C)C[C@H]1CN(C(=O)c2noc(-c3ccccc3)n2)[C@@H](CC(C)C)C(=O)N1,1400 nM,
CC(C)C[C@H]1C(=O)N[C@@H](CC(C)(C)C)CN1C(=O)c1cc(-c2ccc(F)cc2)on1,2000 nM,
CSC[C@H]1CN(C(=O)c2cc(-c3ccc(F)cc3)on2)[C@@H](CC(C)C)C(=O)N1,240 nM,
CC(C)C[C@H]1CN(C(=O)c2cc(-c3ccc(F)cc3F)on2)[C@@H](CC(C)C)C(=O)N1,680 nM,
CC(C)C[C@H]1CN(C(=O)c2ccc(-c3ccccc3)o2)[C@@H](CC(C)C)C(=O)N1,> 5800 nM,
Cc1ccc([C@H]2CN(C(=O)c3cc(-c4ccc(F)cc4)on3)[C@@H](CC(C)C)C(=O)N2)cc1,760 nM,
CC(C)C[C@H]1CN(C/C=C/c2ccccc2)[C@@H](CC(C)C)C(=O)N1,3300 nM,
CC(C)C[C@H]1CN(C(=O)/C=C\c2ccccc2)[C@@H](CC(C)C)C(=O)N1,> 10000 nM,
CCCC[C@H]1CN(C(=O)c2cc(-c3ccc(F)cc3)on2)[C@@H](CC(C)C)C(=O)N1,530 nM,
COc1ccc(-c2cc(C(=O)N3C[C@H](CC(C)C)NC(=O)[C@@H]3CC(C)C)no2)cc1,1350 nM,
CC(C)C[C@H]1CN(C(=O)/C=C/c2ccc(Cl)cc2)[C@@H](CC(C)C)C(=O)N1,1600 nM,
CC(C)C[C@H]1CN(C(=O)c2cccc(-c3ccccc3)c2)[C@@H](CC(C)C)C(=O)N1,> 10000 nM,
CC(C)C[C@H]1C(=O)N[C@@H](c2ccc(C(F)(F)F)cc2)CN1C(=O)c1cc(-c2ccc(F)cc2)on1,2750 nM,

SMILES,EC90,pEC50
CCc1cc2c(cc1F)c(C#N)c(-c1ccc(S(=O)(=O)N[C@@H](C)C(F)(F)F)cn1)n2-c1ncccn1,,8.77
CC(C)C[C@H]1C(=O)N[C@@H](C2CCC2)CN1C(=O)c1cc(-c2ccc(F)cc2)on1,690 nM,
CC[C@@H](C)[C@H]1CN(C(=O)c2cc(-c3ccc(F)cc3)on2)[C@@H](CC(C)C)C(=O)N1,> 10000 nM,
C/C=C/[C@H]1CN(C(=O)c2cc(-c3ccc(F)cc3)on2)[C@@H](CC(C)C)C(=O)N1,60 nM,
CC(C)C[C@H]1C(=O)N[C@@H](CC(C(F)(F)F)C(F)(F)F)CN1C(=O)c1cc(-c2ccc(F)cc2)on1,7250 nM,
CC(C)C[C@H]1C(=O)N[C@@H](c2cc[nH]c2)CN1C(=O)c1cc(-c2ccc(F)cc2)on1,63 nM,
Cc1ccc(-c2cc(C(=O)N3C[C@H](CC(C)C)NC(=O)[C@@H]3CC(C)C)no2)cc1,1540 nM,
CC(C)C[C@H]1CN(C(=O)/C=C/c2ccccc2Cl)[C@@H](CC(C)C)C(=O)N1,9700 nM,
COC[C@H]1CN(C(=O)c2cc(-c3ccc(F)cc3)on2)[C@@H](CC(C)C)C(=O)N1,> 10000 nM,
CC(C)C[C@H]1C(=O)N[C@@H](c2ncco2)CN1C(=O)c1cc(-c2ccc(F)cc2)on1,> 10000 nM,
Cc1ccc([C@H]2CN(C(=O)c3cc(-c4ccc(F)cc4)on3)[C@@H](CC(C)C)C(=O)N2)s1,180 nM,
CC(C)C[C@H]1C(=O)N[C@@H](CN(C)C)CN1C(=O)c1cc(-c2ccc(F)cc2)on1,2740 nM,
CC[C@H]1CN(C(=O)c2cc(-c3ccc(F)cc3)on2)[C@@H](CC(C)C)C(=O)N1,710 nM,
CC(C)C[C@H]1CN(C(=O)[C@@H]2C[C@H]2c2ccccc2)[C@@H](CC(C)C)CN1,> 10000 nM,
COC(=O)c1ccc(/C=C/C(=O)N2C[C@H](CC(C)C)NC(=O)[C@@H]2CC(C)C)cc1,> 10000 nM,
CC(C)C[C@H]1CN(C(=O)/C=C/c2ccc([N+](=O)[O-])cc2)[C@@H](CC(C)C)C(=O)N1,> 10000 nM,
CC[C@H](C)[C@H]1CN(C(=O)[C@@H]2C[C@H]2c2ccccc2)[C@@H](CC(C)C)C(=O)N1,> 10000 nM,
CC(C)C[C@H]1CN(C(=O)c2cn(-c3ccccc3)cn2)[C@@H](CC(C)C)C(=O)N1,> 10000 nM,
CC(C)C[C@@H]1CN(C(=O)[C@@H]2C[C@H]2c2ccccc2)[C@@H](CC(C)C)C(=O)N1,> 10000 nM,
CC(C)C[C@H]1C(=O)N[C@@H](C2CCSCC2)CN1C(=O)c1cc(-c2ccc(F)cc2)on1,870 nM,
CC(C)C[C@H]1CN(C(=O)/C=C/c2ccc(F)cc2F)[C@@H](CC(C)C)C(=O)N1,1500 nM,
CC(C)C[C@H]1C(=O)N[C@@H](c2ccsc2Cl)CN1C(=O)c1cc(-c2ccc(F)cc2)on1,4 nM,
CC(C)C[C@H]1CN(C(=O)c2coc(-c3ccccc3)n2)[C@@H](CC(C)C)C(=O)N1,> 10000 nM,
CC(C)C[C@H]1CN(C(=O)C#Cc2ccccc2)[C@@H](CC(C)C)C(=O)N1,3200 nM,
CC(C)C[C@H]1CN(C(=O)c2csc(-c3ccccc3)n2)[C@@H](CC(C)C)C(=O)N1,> 7900 nM,
CC[C@H]1C(=O)N[C@@H](CC(C)C)CN1C(=O)[C@@H]1C[C@H]1c1ccccc1,> 10000 nM,

SMILES,EC90,pEC50
CC(C)C[C@H]1C(=O)N[C@@H](c2ccccc2)CN1C(=O)c1cc(-c2ccc(F)cc2)on1,60 nM,
CC(C)C[C@H]1CN(C(=O)c2cc(-c3ccc(N(C)C)cc3)on2)[C@@H](CC(C)C)C(=O)N1,> 10000 nM,
CC(C)C[C@H]1CN(C(=O)[C@@H]2C[C@H]2c2ccccc2)[C@@H](CC(C)C)C(=O)N1C,8800 nM,
CC(C)C[C@H]1CN(C(=O)c2cc(-c3ccccc3)on2)[C@@H](CC(C)C)C(=O)N1,1100 nM,
CC(C)C[C@H]1CN(C(=O)c2cc(-c3ccc(F)cc3)on2)[C@@H](CC(C)C)C(=O)N1,130 nM,
CC(C)C[C@H]1C(=O)N[C@@H](c2ccccc2F)CN1C(=O)c1cc(-c2ccc(F)cc2)on1,100 nM,
CCC[C@H]1CN(C(=O)c2cc(-c3ccc(F)cc3)on2)[C@@H](CC(C)C)C(=O)N1,100 nM,
CC(C)C[C@H]1CN(C(=O)/C=C/c2ccc(C(F)(F)F)cc2)[C@@H](CC(C)C)C(=O)N1,8100 nM,
CCC[C@H]1CN(C(=O)[C@@H]2C[C@H]2c2ccccc2)[C@@H](CC(C)C)C(=O)N1,900 nM,
CC(C)C[C@H]1CN(C(=O)/C=C/c2ccc(F)c(F)c2)[C@@H](CC(C)C)C(=O)N1,1500 nM,
CC(C)C[C@H]1CN(C(=O)[C@@H]2C[C@H]2c2ccccc2)[C@H](CC(C)C)C(=O)N1,> 10000 nM,
CC(C)C[C@H]1C(=O)N[C@@H](c2ccc[nH]2)CN1C(=O)c1cc(-c2ccc(F)cc2)on1,680 nM,
CC(C)C[C@H]1CN(C(=O)c2cc(-c3ccc(Br)cc3)on2)[C@@H](CC(C)C)C(=O)N1,470 nM,
CC(C)C[C@H]1CN(C(=O)c2cc(-c3ccc(Cl)cc3)on2)[C@@H](CC(C)C)C(=O)N1,290 nM,
CC(C)C[C@H]1CN(C(=O)c2cc(-c3ccc([N+](=O)[O-])cc3)on2)[C@@H](CC(C)C)C(=O)N1,2600 nM,
CC(C)C[C@H]1CN(C(=O)c2cc(-c3ccc(C#N)cc3)on2)[C@@H](CC(C)C)C(=O)N1,1530 nM,
CC(C)C[C@H]1CN(C(=O)C2CC2)[C@@H](CC(C)C)C(=O)N1,> 10000 nM,
CC(C)C[C@H]1C(=O)N[C@@H](C2CCCC2)CN1C(=O)c1cc(-c2ccc(F)cc2)on1,90 nM,
CC(C)C[C@H]1C(=O)N[C@@H](c2nccs2)CN1C(=O)c1cc(-c2ccc(F)cc2)on1,> 10000 nM,
CC(C)C[C@H]1CN(C(=O)c2cc(-c3ccc(F)c(F)c3)on2)[C@@H](CC(C)C)C(=O)N1,650 nM,
Cc1ccc(/C=C/C(=O)N2C[C@H](CC(C)C)NC(=O)[C@@H]2CC(C)C)cc1,5300 nM,
CC(C)C[C@H]1CN(C(=O)/C=C/c2ccc(Br)cc2)[C@@H](CC(C)C)C(=O)N1,7800 nM,
CC(C)C[C@H]1C(=O)N[C@@H](C2CC2)CN1C(=O)c1cc(-c2ccc(F)cc2)on1,1100 nM,
CC(C)C[C@H]1C(=O)N[C@@H](C2CCCCC2)CN1C(=O)c1cc(-c2ccc(F)cc2)on1,190 nM,
CC(C)C[C@H]1CN(C(=O)/C=C/c2ccccc2)[C@@H](CC(C)C)C(=O)N1,2300 nM,
CC(C)C[C@H]1C(=O)N[C@@H](CC2CC2)CN1C(=O)c1cc(-c2ccc(F)cc2)on1,450 nM,
